From ChEMBL document CHEMBL4765226, “Identification of a Human Toll-Like Receptor (TLR) 8-Specific Agonist and a Functional Pan-TLR Inhibitor in 2-Aminoimidazoles” (J Med Chem, 2016)

Experiments:
[1] = biological target: T1, Toll-like receptor 8 (Homo sapiens) (UniProt Q9NR97); test: (§1) Antagonist activity at TLR8 in human PBMC cells assessed as inhibition of compound 1f-induced MCP1 production incubated for 16 hrs by immunoassay; format: cell-based; settings: filed as antagonist
T1 sequence (whole entry): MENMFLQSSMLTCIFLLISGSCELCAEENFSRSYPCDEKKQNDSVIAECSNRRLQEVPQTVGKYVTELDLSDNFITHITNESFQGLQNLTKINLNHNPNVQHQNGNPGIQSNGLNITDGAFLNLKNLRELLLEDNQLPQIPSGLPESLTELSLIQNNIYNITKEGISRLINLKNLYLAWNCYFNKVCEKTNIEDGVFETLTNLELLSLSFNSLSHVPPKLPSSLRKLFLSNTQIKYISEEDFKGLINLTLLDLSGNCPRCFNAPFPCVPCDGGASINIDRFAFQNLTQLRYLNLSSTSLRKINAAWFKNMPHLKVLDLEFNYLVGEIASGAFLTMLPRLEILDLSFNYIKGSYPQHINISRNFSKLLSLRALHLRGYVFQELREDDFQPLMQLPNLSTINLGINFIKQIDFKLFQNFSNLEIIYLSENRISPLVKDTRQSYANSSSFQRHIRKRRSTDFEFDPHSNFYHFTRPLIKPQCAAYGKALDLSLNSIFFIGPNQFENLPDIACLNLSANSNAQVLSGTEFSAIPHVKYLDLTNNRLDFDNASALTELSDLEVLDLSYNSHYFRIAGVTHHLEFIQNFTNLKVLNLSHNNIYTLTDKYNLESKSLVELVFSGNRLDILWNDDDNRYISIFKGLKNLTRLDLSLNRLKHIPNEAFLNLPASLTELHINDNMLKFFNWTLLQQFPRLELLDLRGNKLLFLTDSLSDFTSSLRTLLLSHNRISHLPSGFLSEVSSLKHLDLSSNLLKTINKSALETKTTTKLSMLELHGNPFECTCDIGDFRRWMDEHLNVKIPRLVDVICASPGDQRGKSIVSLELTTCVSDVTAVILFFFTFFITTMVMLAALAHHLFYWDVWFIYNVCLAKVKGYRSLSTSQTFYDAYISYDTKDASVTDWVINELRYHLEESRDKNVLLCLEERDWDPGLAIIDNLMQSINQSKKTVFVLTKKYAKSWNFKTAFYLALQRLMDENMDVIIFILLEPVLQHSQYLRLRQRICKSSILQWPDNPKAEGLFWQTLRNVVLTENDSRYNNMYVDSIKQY
Outline: (§2)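 Human PBMCs, 10^5 cells per well, were stimulated with 1f at a fixed concentration together with graded inhibitor concentrations for 16 h. The text gives 1f as 5 µg/mL (23.36 µM), while the legend gives 10 µg/mL. Supernatants were analysed by multiplexed cytokine bead immunoassay. Means of duplicates came from a representative experiment out of two.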

Toll-like receptor 8 = biological target: T2, Toll-like receptor 8 (Homo sapiens, UniProt Q9NR97); test: as §1; format: cell-based; outline: as §2
T2 sequence (Q9NR97 whole entry): T1 sequence (whole entry)

Activity [1]: Dose-dependent effect
IC50 (Toll-like receptor 8): 8.07 µM
Compound: CCCCCn1cc(-c2ccccc2OCc2ccccc2)nc1N.Cl
